Measured values from PubChem BioAssay AID492968 (Southern Research Specialized Biocontainment Screening …, 2010).

System: HEp-2 viability, luminescence (CellTiter-Glo)
Assay: viability loss in uninfected HEp-2 cells – cell-based, CellTiter-Glo luminescence, synthesized compounds, set 3, cytotoxicity control for RSV inhibitor project, dose response (AID 492968)
Method in brief: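 System: HEp-2 cells. Input: 10,595 cells/well. Medium: complete DMEM/F12 medium adjusted to pH 7.5. Compound: 8-point 1:2 series, 0.39–50 µM, 0.5% DMSO. Times: compound exposure of 6 days at 37 °C, 5% CO2. Technique: CellTiter-Glo luminescence. Read-out: CC50 from four-parameter fit of % viability, bounds 0 and 100.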

Compound	CC50
Cc1ccc(NC(=O)[C@@H]2CCCN2S(=O)(=O)c2cccc3cccnc23)cc1	27.1 µM
Cc1cc(C)cc(NC(=O)[C@@H]2CCCN2S(=O)(=O)c2cccc3cccnc23)c1	31.6 µM
Cc1ccccc1NC(=O)[C@@H]1CCCN1S(=O)(=O)c1cccc2cccnc12	45 µM
